The results in this text go back to PubChem BioAssay.

The source made the active and inactive calls.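 The calls were made as follows, unless noted: active = fluorescence slope after compound addition differing from the mean of all tested samples at 99.7% confidence, mostly higher but some lower; inactive = the rest.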

Experiment [1] can be described thus: inhibitors of TNFa-induced NFkB p65 translocation, primary screen, imaging, HUVEC, MLSMR starter and 10KST1 sets (AID 438;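 active = inhibition above 20% together with a positive visual image hit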;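 also: compound added about 3h40 before a 20 min TNFalpha stimulation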;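 as to inhibition: signal is the nuclear over cytoplasmic p65 intensity ratio per well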). The conditions noted are these: HUVEC TNFa-induced p65 nuclear translocation; cell count: measured here: nuclei count (cytotoxicity indicator), at 2.08 µM; inhibition: at 2 µM, stronger effect = higher value, 0% TNFa-plus-vehicle, 100% no-TNFa wells.

Experiment [2] in a line: endothelial E-selectin expression blockers – imaging, HUVEC, immunofluorescence, MLSMR starter and 10KST1 sets, primary screen (AID 487;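 active = visually confirmed hit in the image check and inhibition above 20%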;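 as to inhibition: signal is fraction of cell area covered by stained E-selectin grains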;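 as to nuclei count: 100% = median nuclei count of all wells on the same plate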). The note with it: HUVEC TNFalpha-induced E-selectin immunofluorescence imaging, at 2 µM; inhibition: stronger effect = higher value; nuclei count: measured here: cell number, toxicity.
A short description of experiment [3]: Primary imaging screen for DUSP6 inhibitors that restore phospho-Erk in transfected HeLa cells, chemical complementation (AID 609;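 active = compounds giving at least 50% inhibition in the cell-based MKP-3 phosphatase rescue imaging test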;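 as to inhibition: phospho-Erk level distribution per well compared with pooled transfected vehicle control wells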). The note with it: HeLa MKP-3 transfected, phospho-Erk imaging KS statistic, at 10 µM, cells stimulated with TPA for 15 min.
For experiment [4], the target named is Dual specificity protein phosphatase 6 (Homo sapiens) (UniProt Q16828). The description is as above. The note with it: HeLa MKP-3 transfected, phospho-Erk imaging KS statistic; at 10 µM; stronger effect = higher value; cells stimulated with TPA for 15 min.
Experiment [5] concerns the target Voltage-gated potassium channel subunit beta-2 (Rattus norvegicus) (UniProt P62483). Nature of the experiment: inhibitors of rat Kvbeta2 reductase activity – biochemical, NADPH fluorescence, primary screen (AID 622;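 active = fluorescence slope higher than the sample average by over 3 SD, cut at about -0.22 in these data, passing the limit was not always enough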;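 also: slope of raw intensity against log time taken from 70 to 1610 s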). The note with it: recombinant KvBeta, 4-cyanobenzaldehyde reduction, at 10 µM, stronger effect = higher value.
For experiment [6] the target is unchanged. Nature of the experiment: enhancers of rat Kvbeta2 NADPH turnover – biochemical, NADPH fluorescence, primary screen (AID 623;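 active = NADPH fluorescence slope more negative than the mean of all samples by about 3 SD, 99.7% confidence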;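 also: fluorescence intensity change per second fitted from 20 to 320 s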). The conditions noted are these: Recombinant KvBeta, NADPH fluorescence decrease slope, 10 min; at 10 µM; stronger effect = lower value.
Experiment [7] deals with Muscarinic acetylcholine receptor M4 (Homo sapiens) (UniProt P08173). Nature of the experiment: M4-linked GIRK flux change, two-sided – cell-based, HEK293 M4/GIRK, thallium flux, BTC-AM, M4 allosteric agonist project, primary screen (AID 625).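 Also: thallium influx through GIRK channels coupled to M4 in HEK293 cells with BTC-AM dye.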 The conditions noted are these: at 10 µM, actives lie on both sides. The essentials:
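System: HEK293 cells with M4 receptor and GIRK channels | Incubation: Cells overnight at 37 °C, BTC-AM loading 1 h, reads 2 min total | Technique: Kinetic BTC-AM fluorescence sampled at 1 Hz, 10 s pre-addition baseline | Measure: Post-addition slope, 15–24 s, of baseline-normalized fluorescence | Control set: Carbachol positive, DMSO negative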

Experiment [8] in a line: inhibitors of larval lipid processing in zebrafish, primary screen, whole organism, PED6 fluorescence, gall bladder and intestine (AID 686;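 active = a full or partial loss of lipid-probe fluorescence in the fish gall bladder, intestine or both, judged by eye; inactive = no fluorescence loss, or compound toxic to the fish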;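 also: larvae 5 to 7 days old with five fish per well; signal comes from phospholipase A2 cleavage of quenched PED6 carried via bile; overnight exposure to compound and PED6 before scoring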). The conditions noted are these: Zebrafish larvae PED6 lipid processing, fluorescence scoring; screened at 20 µM (by protocol). In outline:
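Test system – live zebrafish larvae aged 5-7 days, whole organism · Buffer or medium – E3 fish medium · Reagent – quenched phospholipase substrate PED6, 100 nM final, ingested by larvae · Doses – 20 µM single dose · Incubation – overnight compound and PED6 incubation · Technique – visual fluorescence microscopy scoring of gall bladder, gut · Read-out basis – visual per-well fluorescence inhibition score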

Experiment [9] can be described thus: loss of swimming-algae plug formation – whole organism, Chlamydomonas reinhardtii, WT vs cilia-less mutant, absorbance, 96-well, primary screen (AID 463189;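 active = inhibition at or above 50% relative to wild type and mutant plate controls; inactive = inhibition below 50%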;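 also: 0% = wild type cc124 cells in DMSO and 100% = ciliumless bld1 mutant cells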). The conditions noted are these: Chlamydomonas reinhardtii gravitaxis, OD600 absorbance, 2 days; at 10 µM; stronger effect = higher value.
The mark [10] stands for this setting: measured here: cell density z-score.
Setting [11] is: measured here: nuclear c-Myc green intensity z-score.
Where [12] appears, read: measured here: nuclear pErk red intensity z-score, stronger effect = higher value.

Muscarinic acetylcholine receptor M4 (Homo sapiens), sequence (P08173 whole entry, looked up): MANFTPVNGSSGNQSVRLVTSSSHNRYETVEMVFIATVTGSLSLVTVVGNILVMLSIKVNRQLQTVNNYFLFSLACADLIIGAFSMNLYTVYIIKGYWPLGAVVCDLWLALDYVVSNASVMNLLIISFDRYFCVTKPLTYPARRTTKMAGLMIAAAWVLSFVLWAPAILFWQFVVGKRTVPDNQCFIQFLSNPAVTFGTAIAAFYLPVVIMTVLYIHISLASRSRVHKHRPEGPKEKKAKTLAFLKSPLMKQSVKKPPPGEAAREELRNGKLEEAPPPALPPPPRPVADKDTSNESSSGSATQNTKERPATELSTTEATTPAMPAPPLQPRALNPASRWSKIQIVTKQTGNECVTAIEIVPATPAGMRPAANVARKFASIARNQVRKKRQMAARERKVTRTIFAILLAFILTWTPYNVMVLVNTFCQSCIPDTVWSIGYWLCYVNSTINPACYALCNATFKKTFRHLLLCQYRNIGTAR
Voltage-gated potassium channel subunit beta-2 (Rattus norvegicus), sequence (P62483 whole entry, looked up): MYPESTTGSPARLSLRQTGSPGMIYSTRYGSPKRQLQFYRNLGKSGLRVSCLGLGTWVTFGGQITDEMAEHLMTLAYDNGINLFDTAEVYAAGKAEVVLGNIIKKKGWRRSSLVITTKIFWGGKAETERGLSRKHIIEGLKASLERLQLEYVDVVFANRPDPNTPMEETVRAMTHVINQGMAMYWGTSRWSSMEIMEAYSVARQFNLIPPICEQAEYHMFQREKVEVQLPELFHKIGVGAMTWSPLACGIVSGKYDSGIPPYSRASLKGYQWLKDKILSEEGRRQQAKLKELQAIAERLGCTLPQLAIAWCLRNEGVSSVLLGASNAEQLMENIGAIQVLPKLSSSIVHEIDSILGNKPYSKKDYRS
Dual specificity protein phosphatase 6 (Homo sapiens), sequence (Q16828 whole entry, looked up): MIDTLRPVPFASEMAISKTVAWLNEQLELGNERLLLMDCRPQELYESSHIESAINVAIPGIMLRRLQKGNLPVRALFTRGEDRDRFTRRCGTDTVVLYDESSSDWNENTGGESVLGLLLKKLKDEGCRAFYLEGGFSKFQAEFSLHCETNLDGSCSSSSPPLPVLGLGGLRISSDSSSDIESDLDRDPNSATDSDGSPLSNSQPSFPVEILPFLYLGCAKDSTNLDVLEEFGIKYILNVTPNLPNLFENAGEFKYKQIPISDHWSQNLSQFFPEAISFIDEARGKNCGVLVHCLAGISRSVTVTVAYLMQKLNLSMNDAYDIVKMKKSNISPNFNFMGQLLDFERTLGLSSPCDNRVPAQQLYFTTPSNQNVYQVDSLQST

Usually inhibition stands for the relative decrease from the control value, in per cent. As for `CC12CN3CC(C)(CN(C1)C3c1ccc(Br)cc1O)C2` (centres undefined), the cell count in experiment [1] came out at 576. Also, the inhibition was -3% (inactive) in [1], -162% (inactive) in [2], 5.42% (inactive) in experiment [4] and 4.37% (inactive) in [9]. This compound returned a nuclei count in [2] of 138%. Further, the z-score is 0.885 in experiment [3] (setting [10]), -1.75 in [3] (setting [11]) and -1.65 in experiment [3] (setting [12]). Further, the fluorescence slope is -0.472 (inactive) in [5] and 0.00399 (inactive) in experiment [7]. The NADPH fluorescence slope in experiment [6] was -8.8e-05 (inactive). In addition, the outcome in [8] was inactive.

For `COc1ccc(-n2ncc3c(N4CCC(C(N)=O)CC4)ncnc32)cc1`, the cell count in experiment [1] was 602. Further, the inhibition was -18.6% (inactive) in [1], -114% (inactive) in experiment [2], 13.4% (inactive) in experiment [4] and -0.327% (inactive) in [9]. Also, the nuclei count in experiment [2] came to 159%. In addition, the z-score in experiment [3] (setting [10]) was 0.0865; in [3] (setting [11]), 1.24; in [3] (setting [12]), -0.312. The results for the fluorescence slope in [5] and in experiment [7] were -0.385 (inactive) and 0.00675 (inactive), respectively. Besides, the NADPH fluorescence slope in experiment [6] is -6.8e-05 (inactive). In addition, the compound was classed as inactive in [8].

Take `C=CCc1cccc(/C=N/n2cnnc2)c1O`: the cell count in experiment [1] is 534. Further, the inhibition is -6.9% (inactive) in experiment [1], -121% (inactive) in experiment [2], 13.4% (inactive) in [4] and -8.96% (inactive) in experiment [9]. This compound also registered a nuclei count in experiment [2] of 136%. For the same compound, the z-score is -0.238 in experiment [3] (setting [10]), 0.5 in experiment [3] (setting [11]) and -0.321 in [3] (setting [12]). Also, the fluorescence slope in experiment [5] is -0.446 (inactive); in experiment [7] it was 0.00478 (inactive). In addition, in experiment [6], the NADPH fluorescence slope was -0.00012 (inactive). For the same compound, in experiment [8], the call was inactive.

On to `OCCN=C(c1ccccc1)C12CN3CN(CN(C3)C1)C2`, for which the cell count in experiment [1] was 568. For the same compound, the inhibition in experiment [1] is -5.7% (inactive); in [2], -133% (inactive); in [4] it was 15.4% (inactive); in experiment [9] it was 7.41% (inactive). In experiment [2], this compound came in with a nuclei count of 150%. The z-score was 0.238 in [3] (setting [10]), -2.23 in experiment [3] (setting [11]) and 0.262 in [3] (setting [12]). Further, the results for the fluorescence slope in experiment [5] and in experiment [7] were -0.48 (inactive) and 0.0051 (inactive), respectively. In addition, the NADPH fluorescence slope in experiment [6] is -2.2e-05 (inactive). Besides, the call in [8] was inactive.

In the case of `Cc1sc(-n2c(C)cc(/C=N/n3cnnc3)c2C)c(C#N)c1C`, in experiment [1], the cell count came out at 408. Moreover, the inhibition in [1] is 1.9% (inactive); in [2], 29.3% (inactive); in experiment [4], 3.56% (inactive); in experiment [9], 14% (inactive). In addition, the nuclei count in [2] stood at 85.2%. The results for the z-score in experiment [3] (setting [10]), in [3] (setting [11]) and in experiment [3] (setting [12]) were -1.21, -0.424 and 0.842, respectively. In addition, the fluorescence slope in experiment [5] is -0.546 (inactive); in experiment [7], 0.00473 (inactive). Moreover, the NADPH fluorescence slope in experiment [6] is -9.2e-05 (inactive). Further, the outcome in experiment [8] was inactive.

On to `CCOC(=O)NC1(C(F)(F)F)C(=O)NC(C)=C1C#N` (centres undefined), for which, in experiment [1], the cell count was found to be 377. Also, the inhibition was 3.7% (inactive) in experiment [1], 5.5% (inactive) in experiment [2], 3.42% (inactive) in experiment [4] and 23.5% (inactive) in experiment [9]. In experiment [2], this compound registered a nuclei count of 129%. Moreover, the z-score is -0.0977 in [3] (setting [10]), -0.0162 in experiment [3] (setting [11]) and 0.321 in [3] (setting [12]). Besides, the figures for the fluorescence slope in experiment [5] and in experiment [7] were -0.427 (inactive) and 0.00503 (inactive), respectively. In addition, the NADPH fluorescence slope in experiment [6] is -0.000119 (inactive). The outcome in experiment [8] was inactive.

As for `O=C(O)C1CC(=O)n2c(nc3ccccc32)S1` (centres undefined), the cell count in [1] came to 608. Further, the inhibition is -4.4% (inactive) in experiment [1], -24.7% (inactive) in [2], 3.49% (inactive) in [4] and 8.06% (inactive) in [9]. For the same compound, the nuclei count in experiment [2] is 119%. The z-score in [3] (setting [10]) is 0.706; in experiment [3] (setting [11]) it was -1.47; in experiment [3] (setting [12]), -0.562. Further, the values for the fluorescence slope in experiment [5] and in [7] were -0.47 (inactive) and 0.00435 (inactive), respectively. Further, in experiment [6], the NADPH fluorescence slope is -6e-05 (inactive). Moreover, the call in experiment [8] was inactive.

Regarding `CCN(CC)CCCN1C(=O)C(=O)/C(=C(/O)c2ccc(OC)cc2)C1c1ccco1` (centres undefined), in [1], the cell count was determined as 651. Further, the inhibition in [1] was -11.9% (inactive); in experiment [2], 43.5% (inactive); in experiment [4] it was -0.233% (inactive); in [9], -7.38% (inactive). In [2], this compound registered a nuclei count of 185%. Also, the results for the z-score in experiment [3] (setting [10]), in [3] (setting [11]) and in experiment [3] (setting [12]) were 0.516, 0.587 and 0.462, respectively. Besides, the fluorescence slope in experiment [5] is -0.471 (inactive); in [7], 0.0055 (inactive). The NADPH fluorescence slope in experiment [6] is -0.000107 (inactive). In addition, in experiment [8], the call was inactive.

As to `Cn1c(CSc2ncn[nH]2)nc2ccccc21`, in experiment [1], the cell count came out at 537. For the same compound, the inhibition in [1] was -6.4% (inactive); in experiment [2], -75.5% (inactive); in [4], 20.2% (inactive); in experiment [9] it was -14.5% (inactive). The nuclei count in experiment [2] came to 122%. Also, the z-score in experiment [3] (setting [10]) was -3.21; in experiment [3] (setting [11]), 1.73; in experiment [3] (setting [12]), 1.28. Also, the fluorescence slope in [5] is -0.49 (inactive); in [7], 0.00416 (inactive). The NADPH fluorescence slope in experiment [6] was -0.000116 (inactive). Further, in [8], the call was inactive.

`CCOC(=O)c1[nH]c2ccc(OC)cc2c1NC(=O)CCN1CCc2ccccc2C1`: the cell count in [1] was determined as 515. For the same compound, the inhibition in experiment [1] was -5.3% (inactive); in experiment [2] it was -124% (inactive); in experiment [4] it was 3.42% (inactive); in experiment [9], -5.17% (inactive). In experiment [2], this compound registered a nuclei count of 136%. Further, the z-score in experiment [3] (setting [10]) is -0.0545; in [3] (setting [11]) it was -2.02; in [3] (setting [12]), 1.46. The fluorescence slope in experiment [5] was -0.323 (inactive); in experiment [7], 0.00491 (inactive). In experiment [6], the NADPH fluorescence slope was -3.8e-05 (inactive). The compound was classed as inactive in experiment [8].

Consider `Nc1c(C(=O)NCc2ccco2)sc2nc(N3CCOCC3)c3c(c12)CCCC3`, for which the cell count in experiment [1] stood at 510. Further, the inhibition in [1] was -3.3% (inactive); in experiment [2], 21.6% (inactive); in experiment [4] it was 7.93% (inactive); in experiment [9], 7.67% (inactive). In [2], this compound registered a nuclei count of 169%. The z-score is -0.827 in experiment [3] (setting [10]), 1.22 in [3] (setting [11]) and 1.35 in experiment [3] (setting [12]). The fluorescence slope in [5] is -0.0309 (active); in experiment [7] it was 0.00375 (inactive). Besides, the NADPH fluorescence slope in experiment [6] was 4.6e-08 (inactive). Moreover, the compound was classed as inactive in [8].

On to `CN(C)c1ccc(C=Nc2cnn(C)c2C(N)=O)cc1`, for which the cell count in experiment [1] was found to be 657. For the same compound, the inhibition in experiment [1] was 5.6% (inactive); in experiment [2], 2% (inactive); in experiment [4], 9.91% (inactive); in experiment [9], 13.4% (inactive). The compound further came in with a nuclei count in experiment [2] of 112%. The z-score is -0.322 in experiment [3] (setting [10]), 0.511 in experiment [3] (setting [11]) and 0.593 in experiment [3] (setting [12]). For the same compound, the fluorescence slope in experiment [5] was -0.548 (inactive); in experiment [7], 0.00504 (inactive). For the same compound, the NADPH fluorescence slope in experiment [6] is -8.2e-05 (inactive). Further, the call in [8] was inactive.

For the compound `COc1ccc(OC)c(C2/C(=C(/O)c3ccccc3)C(=O)C(=O)N2Cc2ccco2)c1` (centres undefined), in experiment [1], the cell count worked out at 675. Besides, the inhibition was -11.7% (inactive) in experiment [1], -58% (inactive) in experiment [2], -11.4% (inactive) in experiment [4] and 5.53% (inactive) in [9]. This compound also returned a nuclei count in [2] of 169%. Besides, the values for the z-score in experiment [3] (setting [10]), in [3] (setting [11]) and in experiment [3] (setting [12]) were 0.317, -0.841 and 0.437, respectively. Moreover, the figures for the fluorescence slope in experiment [5] and in experiment [7] were -0.522 (inactive) and 0.00485 (inactive), respectively. The NADPH fluorescence slope in experiment [6] was -2.7e-05 (inactive). For the same compound, the outcome in [8] was inactive.
